Measurements reported in publication PMC7790123 (Psychopharmacology, 2020).

What was measured:
[1] = Drug concentration in free plasma and CSF after dosing; format: in vivo, rat; settings: for Drug Concentration CSF: 15 mg/kg ip
Method in brief: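 After 1 h acclimation, rats received vehicle or test compound, suspended in 0.1% Tween80, 0.1% silicone antifoam and 1% methylcellulose in water, given ip at 5 mL/kg. At 1 or 4 h, rats were anaesthetised with isoflurane and sampled. Blood was spun at 2000 g, 4°C, 10 min for plasma. CSF and plasma were stored at −80°C, then compound levels were measured by LC-MS/MS.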

COMT = target: T1, COMT (Rattus norvegicus, UniProt P22734); test: Frontal cortex microdialysis: DA, HVA and DOPAC in extracellular fluid; format: in vivo; settings: 20 min samples for 2 h after dosing, vs vehicle
T1 sequence (P22734 44-264 limits assumed): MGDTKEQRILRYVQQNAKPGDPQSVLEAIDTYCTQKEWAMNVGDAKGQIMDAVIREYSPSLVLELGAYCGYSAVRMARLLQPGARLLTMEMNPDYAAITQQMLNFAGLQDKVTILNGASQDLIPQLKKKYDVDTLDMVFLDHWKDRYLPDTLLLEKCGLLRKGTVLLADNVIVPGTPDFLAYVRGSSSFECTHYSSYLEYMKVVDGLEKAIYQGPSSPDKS

rats = test: Attentional set-shifting task; format: in vivo, rat; settings: 15 mg/kg ip, male rats, dosed 1 h before testing, vs vehicle
Method in brief: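 Rats were handled 1 min at least three times in the week before testing. The test compound was suspended in 0.1% Tween80, 0.1% silicone antifoam and 1% methylcellulose in water and given ip at 5 mL/kg, 1 h before testing. Over four days: pre-habituation, habituation, training, then a single test of seven discriminations (SD, CD, CDR, ID, IDR, ED, EDR). The first four trials were unscored; criterion was six consecutive correct. Analysis: two-way repeated-measures ANOVA with Tukey post hoc.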

[2] = male, rat, plasma (free, unbound concentration), intraperitoneal, 15 mg/kg

Drug Concentration CSF ([1]; female rats, 4 h): BLQ
Drug Concentration CSF ([1]; male rats, 1 h): BLQ
Drug Concentration CSF ([1]; male rats, 4 h): BLQ
concentration at 4 h ([1]; female, rat, plasma (free, unbound concentration), intraperitoneal, 15 mg/kg): 0.01 µM
concentration at 1 h [1, 2]: 0.035 µM
concentration at 4 h [1, 2]: 0.004 µM
SMILES: Cc1ccc(C(=O)c2cc(O)c(O)c([N+](=O)[O-])c2)cc1 [Tolcapone, tolcapone]
extracellular DOPAC concentration, frontal cortex (COMT): significantly increased DOPAC for the 40–120-min time points
extracellular HVA concentration, frontal cortex (COMT): significantly decreased HVA for the 40–120-min time points
ASST performance (trials to criterion), ED stage (rats): improved ED stage performance
